M1 ag: M1 muscarinic receptor agonists, primary screen, CHO-M1 cells, Fluo-4 calcium, agonist mode; 64,000 compounds, 3% hits; AID 626, 2007; B-score at 10 µM; Fluo-4 calcium fluorescence; active compounds read high;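 active = fluorescence rise, raw or as B-score row- and column-corrected plate score, outside the 99.7% band of its plate's samples, either direction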
DAT uptake mod: changed hDAT dopamine uptake under cocaine IC80, either direction, primary screen, cocaine antagonist project, cell-based, LLC-PK1 hDAT, [14C]-dopamine uptake, MLSMR; LLC-PK1 hDAT cells, [14C]-dopamine uptake with cocaine IC80; actives deviate in either direction; B-score at 10 µM; 110,000 compounds, 1.3% hits; AID 449768, 2010;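 active = Z score or B-score, a plate-position-corrected score, falls beyond the plate's 99.7% confidence bounds, in either direction; inactive = both scores lie inside the 99.7% bounds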;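 also: scored against the spread of the other compound wells on the same plate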
Target sequence (Q01959 whole entry, looked up): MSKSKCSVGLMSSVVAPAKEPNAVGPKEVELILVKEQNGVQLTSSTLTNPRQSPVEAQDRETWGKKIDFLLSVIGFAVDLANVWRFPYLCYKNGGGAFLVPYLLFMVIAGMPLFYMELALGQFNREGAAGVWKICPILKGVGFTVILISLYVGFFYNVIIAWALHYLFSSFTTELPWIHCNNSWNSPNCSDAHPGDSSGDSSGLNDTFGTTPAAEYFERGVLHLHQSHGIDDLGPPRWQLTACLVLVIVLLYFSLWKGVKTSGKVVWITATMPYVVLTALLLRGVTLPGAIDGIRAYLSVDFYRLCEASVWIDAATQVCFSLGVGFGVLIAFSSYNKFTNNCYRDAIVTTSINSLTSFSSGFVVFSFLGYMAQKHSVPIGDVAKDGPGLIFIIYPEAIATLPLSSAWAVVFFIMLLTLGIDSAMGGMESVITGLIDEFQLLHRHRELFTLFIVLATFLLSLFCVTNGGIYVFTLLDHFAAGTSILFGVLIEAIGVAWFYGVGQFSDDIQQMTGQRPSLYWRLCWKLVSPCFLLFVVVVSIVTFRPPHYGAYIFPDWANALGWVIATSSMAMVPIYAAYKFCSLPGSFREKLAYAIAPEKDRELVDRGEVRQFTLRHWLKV
BAP1 block: inhibitors of BAP1 deubiquitinase, primary screen, biochemical, Ub-AMC fluorescence, kinetic | Ubiquitin carboxyl-terminal hydrolase BAP1 (Homo sapiens), Q92560 | recombinant BAP1, Ub-AMC hydrolysis fluorescence kinetic; active compounds read low | calls only at 20 µM | 72,000 compounds, 0.48% hits;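 active = activity remaining at or below 50% of control, provided the compound also passes the data quality filters; inactive = the rest, including low values that fail the filters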;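 also: 100% = DMSO wells rate and 0% = substrate alone blank rate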
M1 antag: antagonists of rat M1 muscarinic receptor; CHO-M1 cells, Fluo-4 calcium, ACh EC80 antagonist mode; active compounds read low; B-score at 10 µM; 64,000 compounds, 3.4% hits; AID 628, 2007;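 active = calcium fluorescence response, raw or row-and-column corrected B-score, differing from the plate sample mean either way at a set confidence level, mostly lower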
D1 allo mod: D1 CRE-luciferase signal change, two-sided – cell-based, HEK293 D1, dopamine EC30, D1 allosteric modulator project, primary screen; D(1A) dopamine receptor (Homo sapiens), P21728; dopamine EC30 potentiation; actives deviate in either direction; B-score at 10 µM; 58,000 compounds, 5.9% hits; AID 641, 2007;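 active = luminescence count or its row- and column-corrected plate score outside the 99.7% band of the plate's sample wells, on either side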
HEK293 NFkB inh: inhibitors of PMA/ionomycin-induced NF-kB reporter, primary screen, antigen receptor NF-kB inhibitor project, cell-based, HEK-293 luciferase reporter, luminescence; 62,000 compounds, 0.21% hits; inhibition, % at 3 µM; HEK-293 NF-kB luciferase reporter;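 active = inhibition above the mean of all tested compounds plus 3 SD, cut at about 40% in these data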;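 also: 0% = stimulated DMSO wells and 100% = 10 µM reference inhibitor 5653914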
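Material: HEK-293 cells with stable firefly luciferase reporter driven by four HIV NF-kB elements / Also added: PMA plus ionomycin mix as NF-kB-activating stimulus / Compound dosing: 3 µM once, 0.30% DMSO / Times: 1 h pretreatment, 16 h stimulation, 37 °C / Signal: luminescence / Evaluation: per-plate % inhibition versus controls / Benchmarks: DMSO and 10 µM reference inhibitor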
Starred values were filed as active, the others as inactive. Compounds with a hit are over-represented: about 7.2% of the library has one in this group of screens.

For Clc1ccc(-c2nn3c(-c4ccncc4)nnc3s2)c(Cl)c1 the results were M1 ag 0.82, BAP1 block inactive, M1 antag 0.036, D1 allo mod 1.5 and HEK293 NFkB inh 16.
C=C(C)CN1CCN(c2cc(C)c(C#N)c3nc4ccccc4n23)CC1 was read as BAP1 block inactive.
Screening CSc1nc(N)nc(SCCS(=O)(=O)c2ccc(Cl)cc2)c1C#N returned M1 ag 0.92, DAT uptake mod 6.1*, BAP1 block inactive, M1 antag 0.14, D1 allo mod -0.49 and HEK293 NFkB inh -7.
For COCCOC(=O)c1ccc(NC(=O)c2cccc(Br)c2)cc1 the results were BAP1 block inactive.
CCc1ccc(NC(=O)c2cc(C)on2)cc1 was read as M1 ag -0.13, DAT uptake mod -1.4, BAP1 block inactive, M1 antag 1, D1 allo mod -3.1* and HEK293 NFkB inh -55.
O=C(NCCCN1CCN(c2ccccc2)CC1)Nc1ccccc1C(F)(F)F was read as M1 ag -0.93, DAT uptake mod -0.12, BAP1 block inactive, M1 antag -0.69, D1 allo mod -2.7* and HEK293 NFkB inh 8.
For Cc1cc(=O)cc(C)n1-c1ccc2c(c1)nc(C)n2-c1ccccc1 the results were M1 ag 0.49, DAT uptake mod 0.38, M1 antag 2.2*, D1 allo mod -0.031 and HEK293 NFkB inh -6.
`CCOc1ccc(C2NC(=O)NC(C)=C2C(=O)OC(C)C)cc1` (stereo not given) gave BAP1 block inactive.
Fc1ccc(-c2cnc[nH]2)cc1 was read as M1 ag -0.04, DAT uptake mod -0.12, BAP1 block inactive, M1 antag 1.9* and D1 allo mod -0.95.
CSc1nsc(SCC(=O)Nc2ccccn2)n1 was read as M1 ag -0.71, DAT uptake mod -0.039, BAP1 block inactive, M1 antag -0.14, D1 allo mod -0.03 and HEK293 NFkB inh -4.
For CC(C)CCn1c(N2CCOCC2)nc2c1c(=O)n(CC(N)=O)c(=O)n2C the results were M1 ag 0.32, DAT uptake mod 1.8, BAP1 block inactive, M1 antag 0.25, D1 allo mod -0.6 and HEK293 NFkB inh 11.
Cc1ccccc1Cc1c(C)nc2nc(SCC(=O)NCc3ccco3)nn2c1C was read as M1 ag 0.028, DAT uptake mod -7.9*, M1 antag 0 and HEK293 NFkB inh 18.
`Cc1ccc(S(=O)(=O)NC(=O)c2ccc(-c3ccc(-c4ccccc4)cc3)o2)c(C)c1` gave DAT uptake mod -2.2*.
Screening O=C(Nc1ccc2nc(C3CC3)n(Cc3ccc(F)cc3)c(=O)c2c1)c1ccco1 returned M1 ag 0.99, DAT uptake mod 0.2, BAP1 block inactive, M1 antag -0.015, D1 allo mod 1.2 and HEK293 NFkB inh -5.
CCOC(=O)N1CCN(C(=O)C2CCCCC2)CC1 was read as DAT uptake mod -2.6*.
Cc1nc(CS(=O)c2ccc(Cl)cc2)cc(NCc2ccc(Cl)cc2Cl)n1 (stereo not given) was read as DAT uptake mod 2.6*.
Screening CC(=O)Nc1cccc(OCC(O)Cn2c(C)nc3ccccc32)c1 (stereo not given) returned DAT uptake mod -0.39.
`Nc1cc(Cl)ccc1N1CCOCC1` gave M1 ag -0.061, DAT uptake mod 0.58, BAP1 block inactive, M1 antag -1.3 and HEK293 NFkB inh 0.
`Cc1cc(C)c(NC(=O)CCC(=O)O)c(C)c1` gave BAP1 block inactive.
For O=C(c1ccco1)N1CCN=C1SCc1cccnc1 the results were M1 ag -0.22, DAT uptake mod 1.1, BAP1 block inactive, M1 antag 0.18, D1 allo mod 0.52 and HEK293 NFkB inh 12.
Screening C=CCc1ccccc1OCC(CN1CCCCC1)OC(C)=O (stereo not given) returned M1 ag -1.1, DAT uptake mod -0.31, BAP1 block inactive, M1 antag 1.3, D1 allo mod -4.5* and HEK293 NFkB inh 10.
For CC(C)(C)C1CCC(OCC(O)CN2CCC(CN3C(=O)c4cccc5cccc(c45)C3=O)CC2)CC1 (stereo not given) the results were BAP1 block inactive.
For COc1ccc(OC)c(C(=O)CSc2nc3c(c(=O)n(C)c(=O)n3C)n2C(C)C)c1 the results were M1 ag -1.5, DAT uptake mod -0.48, BAP1 block inactive, M1 antag 0.069, D1 allo mod 6.1* and HEK293 NFkB inh 14.
Screening COc1cc(C2CC(=O)Nc3c2ccc2ccccc32)cc(OC)c1O (stereo not given) returned BAP1 block inactive.
For O=S(=O)(c1ccccc1)c1nc(-c2ccco2)oc1NCc1cccnc1 the results were M1 ag -0.28, DAT uptake mod 0.088, BAP1 block inactive, M1 antag -0.49, D1 allo mod 4.9* and HEK293 NFkB inh 12.
For CCOC(=O)N1C2=NC(C(=O)OC)=C(C(=O)OC)[C@@H]3N(C)c4ccc(OC)cc4[C@]23C[C@H]1C(=O)OC the results were DAT uptake mod 1.6*.
`C=CCOC(=O)C1=C(C)NC(=O)NC1c1ccc(CC)cc1` (stereo not given) gave BAP1 block inactive.
Screening CC1=C(C(=O)OCc2ccccc2)C(c2ccccc2-c2ccccc2)NC(=O)N1CCCCCC(=O)O (stereo not given) returned DAT uptake mod 2.8*.
`CCOC(=O)c1cnn(-c2sc(C(=O)OCC)c(C)c2C(=O)OCC)c1N` gave M1 ag -3.4*, DAT uptake mod -2.5*, M1 antag -0.29, D1 allo mod -2.4 and HEK293 NFkB inh -1.
For Cc1cccc(NC(=O)c2ccc(S(=O)(=O)N3CCCCC3)cc2)c1 the results were BAP1 block inactive.
For CCOc1ccc(/C=N/n2c(SC)nnc2-c2ccccc2)cc1OCC the results were DAT uptake mod 3.3*.
`CCNC(=O)CSc1nnc(-c2cccc(S(=O)(=O)N(CC)CC)c2)n1CCc1ccccc1` gave DAT uptake mod 0.44.
`Cc1c(C(=O)O)sc(=S)n1C` gave BAP1 block inactive.
